# Data as given in PubChem BioAssay AID2178 (The Scripps Research Institute Molecular Screening Center, 2009).
# Screen size: about 2,400 compounds; fewer than 10 were called active. Not all results are given here. A number with no mark means an inactive call.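 How the source made its calls: active means average inhibition across replicates above the hit cutoff set in the earlier primary screen; inactive means the rest.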
# Target: Procathepsin L (Homo sapiens) (UniProt P07711)
# Experiment: cathepsin L1 inhibitors, retest, confirmation, counter-screen for PFM18AAP inhibitor project, biochemical, QFRET, triplicate (AID 2178);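 further: 0% = median of test compound wells and 100% = Z-Phe-Ala-diazomethylketone 1 µM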
# Conditions: purified cathepsin L1, Z-Leu-Arg-MCA fluorescence; at 5.96 µM; active compounds read high
# How it was run: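 Material: purified cathepsin L1 / Compound dosing: single nominal compound dose of 5.96 µM, 0.59% DMSO / Schedule: 30 min compound preincubation, then 90 min with substrate, 25 °C / Signal: MCA fluorescence measured at substrate addition and at 90 min / Read-out: % inhibition from fluorescence gain versus inhibitor control / Replicates: triplicate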
# Chain of Procathepsin L (Homo sapiens) (P07711 whole entry, looked up): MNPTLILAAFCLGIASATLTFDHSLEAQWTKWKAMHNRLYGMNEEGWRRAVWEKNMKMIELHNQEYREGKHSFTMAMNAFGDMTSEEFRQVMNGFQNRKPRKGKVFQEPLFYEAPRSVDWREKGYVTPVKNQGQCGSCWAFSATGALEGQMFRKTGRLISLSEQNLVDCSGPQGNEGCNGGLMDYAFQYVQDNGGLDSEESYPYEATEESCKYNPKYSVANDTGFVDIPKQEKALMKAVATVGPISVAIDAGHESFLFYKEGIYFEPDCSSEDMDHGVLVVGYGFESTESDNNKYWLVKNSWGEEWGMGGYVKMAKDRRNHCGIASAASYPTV
row,SMILES,inhibition [%]
1,COc1ccc(OC)c(Nc2nc(-c3ccc(O)c(O)c3)cs2)c1,4.97
2,Cc1cc2nc3c(=O)n(Cc4ccccc4)c(=O)[nH]c3nc2cc1N,2.68
3,Cc1cc(-c2ccc(/C=N/n3cnnc3)o2)c([N+](=O)[O-])cc1C,1.38
4,O=C(CC(n1cncn1)C(Cl)(Cl)Cl)c1ccc([N+](=O)[O-])cc1 (stereo not given),1.47
5,Cc1ccc(Cl)cc1-c1ccc(/C=N/n2cnnc2)o1,3.57
6,COc1cc(S(=O)(=O)Nc2ncn[nH]2)ccc1Cl,0.28
7,O=[N+]([O-])c1ccc(N2CCN(c3ccc(O)cc3)CC2)c(Cl)c1,0.99
8,COc1cccc2cc(-c3cc(=O)oc4cc(C)c(O)cc34)oc12,-0.83
9,CC(=O)N(c1ccc2oc(=O)sc2c1)S(=O)(=O)c1ccc(C)cc1,-0.05
10,O=S(=O)(c1ccc(NC(=S)NN=C(C2CC2)C2CC2)cc1)N1CCOCC1,0.19
11,COc1cc(NC(=S)N2CCCC(C)C2)c(OC)cc1Cl (stereo not given),-10.4
12,Cc1ccsc1/C=N/Nc1ccc(Cl)nn1,0.84
13,COc1ccccc1-c1nnc(SCC(=O)Nc2cc(C)on2)o1,8.93
14,O=C(N/N=C/c1ccc(O)c(O)c1)C1c2ccccc2Oc2ccccc21,-5.02
15,O=C(CN1CCN(S(=O)(=O)c2cc(Cl)ccc2Cl)CC1)c1ccc(O)c(O)c1,-1.56
16,O=C(Cn1c[n+](CC(=O)c2ccc([N+](=O)[O-])cc2)cn1)c1ccc([N+](=O)[O-])cc1,13.7
17,Cc1ccc(NC(=O)c2c(NC(=O)CCC(=O)O)sc3c2CCCCC3)cc1,5.04
18,CC/C(C)=N/Nc1nc2sc3c(c2c(=O)[nH]1)CC(C)(C)OC3,2.48
19,Cn1sc(=O)c2cc(S(=O)(=O)NC3CC3)ccc21,-0.58
20,CCOc1ccc(-n2c(O)c(/C=N/Nc3nnc(C)c(=O)[nH]3)c3ccccc3c2=O)cc1,-0.55
21,Oc1cccc(/C=N/Nc2ccc(Cl)nn2)c1O,2.12
22,Cc1c(CC(=O)N2CCN(C(=O)C3COc4ccccc4O3)CC2)c(=O)oc2c(O)c(O)ccc12 (stereo not given),0.56
23,O=C(CSC(=S)N1CCOCC1)c1cc(Br)cc(Br)c1O,-2.37
24,CNC(=O)c1c(NC(NC(=O)c2ccco2)C(=O)c2ccc(Cl)cc2)sc2c1CCCC2 (stereo not given),-3.32
25,N#CCC(=O)N/N=C/c1ccc(SCC(=O)Nc2ccccc2)o1,-1.02

row,SMILES,inhibition [%]
1,CC(=O)c1ccc(NC(=O)CCc2nnc3ccc(NCc4ccco4)nn23)cc1,-4.62
2,c1ccc(-c2ccc3c(c2)NC(C2Nc4cc(-c5ccccc5)ccc4O2)O3)cc1 (stereo not given),0.56
3,CCN(CC)S(=O)(=O)c1cc([N+](=O)[O-])ccc1NNC(=O)Nc1ccccc1,5.14
4,COc1cc(Br)cc(/C=N/c2ncn[nH]2)c1O,-0.48
5,Oc1c(C(c2ccco2)N2CCC3(CC2)OCCO3)sc2ncnn12 (stereo not given),-2.01
6,Cc1onc(-c2ccccc2)c1C(=O)NNC(=S)NC(=O)c1ccc(F)cc1,3.64
7,O=C(CSc1ncn[nH]1)Nc1nc(-c2cccc([N+](=O)[O-])c2)cs1,1.01
8,COc1ccc(/C=N/Nc2nc3ccccc3o2)cc1OC,-3.54
9,Cc1cc([N+](=O)[O-])c(-c2ccc(/C=N/n3cnnc3)o2)cc1Cl,5.55
10,O=C(CSc1ncn[nH]1)Nc1nsc(-c2ccccc2)n1,1.95
11,NC(=O)c1c(Nc2nc3c(F)cccc3s2)sc2c1CCCC2,3.61
12,CCOC(=O)NNc1cc(C(F)(F)F)ccn1,4.25
13,Cc1cc(/C=N/Nc2ccc([N+](=O)[O-])cn2)c(C)n1-c1cccc(C(=O)O)c1,3.84
14,S=c1[nH]c(-c2cccs2)cn1-c1ccccc1,-4.9
15,Cc1nccn1CC(=O)N/N=C/c1ccc(O)c(O)c1,5.14
16,Oc1ccc(-c2csc(Nc3cccnc3)n2)cc1,6.56
17,O=C(NNC(=O)c1ccco1)Nc1ccccc1,2.81
18,CCOCCCNC(=O)c1ccc(CS(=O)(=O)c2cccc(C(F)(F)F)c2)o1,-1.17
19,ONC(=Nc1ccccc1)c1ccccc1Cl,1.1
20,CCN1/C(=C/C(=S)Nc2ccccc2)Sc2ccccc21,0.64
21,OCCN1CCN(C(=S)c2ccc(-c3ccccc3)cc2)CC1,-0.85
22,CCn1c(CNS(=O)(=O)c2ccc(Cl)cc2)n[nH]c1=S,1.4
23,CC1(C)CC(=O)C/C(=N\NC(=O)c2cccs2)C1,-0.13
24,Cc1ccnc(-n2sc3ccccc3c2=O)n1,-1.29
25,Cc1nnc(SCC(=O)Nn2cnnc2)s1,1.95
